What was measured:
Mus musculus [1] = species on record: Mus musculus; assay: 50% inhibition of solid tumor growth (Sarcoma 180 cells) in mice; format: functional
Method in brief: (§1)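 Sarcoma 180 cells inoculated sc into the axillary region of ddY mice on day 0; compound given iv on day 1. Tumor volume compared treated versus control (T/C). ED50 is the dose giving 50% inhibition of tumor growth, from the dose-response curve. Optimal dose also recorded.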

Mus musculus [2] = species on record: Mus musculus; assay: T/C value was measured as tumor volume in the treated versus control mice.; format: functional; method in brief: as §1
[3] = Optimal dose was measured against sarcoma 180 cell in mice; format: functional, Mus musculus; method in brief: as §1
HeLa = assay: Inhibition of HeLa S3 cell growth relative to mitomycin C action (ratio of IC50 values); format: functional, Homo sapiens
Method in brief: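 HeLa S3 cells plated on day 0 and exposed to drug for 1 h on day 1. IC50 is the concentration giving 50% growth inhibition, taken from the concentration-response curve. Reported as IC50 of test compound divided by IC50 of mitomycin C.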

## COC1=C(C)C(=O)C2=C(C1=O)[C@H](COC(N)=O)[C@@]1(O)[C@@H]3[C@H](CN21)N3C (stereo not given in full) [MITOMYCIN B]
Mus musculus [1]
  ED50: 2.8 mg/kg
Mus musculus [2]
  T/C: 0.37
[3]
  OD: 4 mg/kg
HeLa
  IC50 ratio: 0.29

## CN1[C@H]2[C@@H]1CN1C3=C(C(=O)C(N)=CC3=O)[C@H](COC(N)=O)[C@@]21O (stereo not given in full)
Mus musculus [1]
  ED50: 33 mg/kg
Mus musculus [2]
  T/C: 0.26
[3]
  OD: 100 mg/kg
HeLa
  IC50 ratio: >71

## CO[C@@]12[C@H](COC(N)=O)C3=C(C(=O)C(C)=C(N)C3=O)N1C[C@@H]1N[C@@H]12 [MITOMYCIN]
Mus musculus [1]
  ED50: 1.6 mg/kg
Mus musculus [2]
  T/C: 0.27
[3]
  OD: 3.1 mg/kg
HeLa
  IC50 ratio: 0.49

## CO[C@@]12[C@H](COC(N)=O)C3=C(C(=O)C=C(N)C3=O)N1C[C@@H]1N[C@@H]12
Mus musculus [1]
  ED50: 2.6 mg/kg
Mus musculus [2]
  T/C: 0.25
[3]
  OD: 5 mg/kg
HeLa
  IC50 ratio: 3.2

## CO[C@@]12[C@H](COC(N)=O)C3=C(C(=O)C(Cl)=C(N)C3=O)N1C[C@H]1[C@@H]2N1C (stereo not given in full)
Mus musculus [1]
  ED50: 2.3 mg/kg
Mus musculus [2]
  T/C: 0.11
[3]
  OD: 4 mg/kg
HeLa
  IC50 ratio: 0.76

## CN1[C@H]2[C@@H]1CN1C3=C(C(=O)C(N)=C(Br)C3=O)[C@H](COC(N)=O)[C@@]21O (stereo not given in full)
Mus musculus [2]
  T/C: 0.55
[3]
  OD: 30 mg/kg
HeLa
  IC50 ratio: >35

## COC1=C(Br)C(=O)C2=C(C1=O)[C@@H](COC(N)=O)[C@@]1(OC)[C@@H]3[C@H](CN21)N3C (stereo not given in full)
Mus musculus [2]
  T/C: 0.97
[3]
  OD: 14 mg/kg
HeLa
  IC50 ratio: >4.8

## CO[C@@]12[C@H](COC(N)=O)C3=C(C(=O)C(Cl)=C(N)C3=O)N1C[C@@H]1N[C@@H]12
Mus musculus [1]
  ED50: 1.4 mg/kg
Mus musculus [2]
  T/C: 0.14
[3]
  OD: 2.7 mg/kg
HeLa
  IC50 ratio: 0.37

## COC1=C(Cl)C(=O)C2=C(C1=O)[C@H](COC(N)=O)[C@@]1(O)[C@@H]3[C@H](CN21)N3C (stereo not given in full)
Mus musculus [2]
  T/C: 0.62
[3]
  OD: 20 mg/kg
HeLa
  IC50 ratio: 11

## CC1=C(N)C(=O)C2=C(C1=O)N1C[C@H]3[C@H](N3C)[C@]1(O)[C@H]2COC(N)=O (stereo not given in full)
Mus musculus [2]
  T/C: 0.59
[3]
  OD: 100 mg/kg
HeLa
  IC50 ratio: >20

## CN1[C@H]2[C@@H]1CN1C3=C(C(=O)C(N)=C(Cl)C3=O)[C@H](COC(N)=O)[C@@]21O (stereo not given in full)
Mus musculus [1]
  ED50: 17 mg/kg
Mus musculus [2]
  T/C: 0.43
[3]
  OD: 20 mg/kg
HeLa
  IC50 ratio: >20

## COC1=CC(=O)C2=C(C1=O)[C@@H](COC(N)=O)[C@@]1(OC)[C@@H]3[C@H](CN21)N3C (stereo not given in full)
Mus musculus [1]
  ED50: 7.1 mg/kg
Mus musculus [2]
  T/C: 0.36
[3]
  OD: 10 mg/kg
HeLa
  IC50 ratio: 0.29

## COC1=CC(=O)C2=C(C1=O)[C@@H](COC(N)=O)[C@@]1(OC)[C@H]3N[C@H]3CN21
Mus musculus [1]
  ED50: 1.6 mg/kg
Mus musculus [2]
  T/C: 0.45
[3]
  OD: 2 mg/kg
HeLa
  IC50 ratio: 0.3

## CO[C@@]12[C@H](COC(N)=O)C3=C(C(=O)C(C)=C(N)C3=O)N1C[C@H]1[C@@H]2N1C (stereo not given in full) [PORFIROMYCIN]
Mus musculus [1]
  ED50: 16 mg/kg
Mus musculus [2]
  T/C: 0.23
[3]
  OD: 40 mg/kg
HeLa
  IC50 ratio: 9.5

## COC1=CC(=O)C2=C(C1=O)[C@H](COC(N)=O)[C@@]1(O)[C@@H]3[C@H](CN21)N3C (stereo not given in full)
Mus musculus [1]
  ED50: 11 mg/kg
Mus musculus [2]
  T/C: 0.31
[3]
  OD: 20 mg/kg
HeLa
  IC50 ratio: 16

## COC1=C(Cl)C(=O)C2=C(C1=O)[C@@H](COC(N)=O)[C@@]1(OC)[C@H]3N[C@H]3CN21
HeLa
  IC50 ratio: 2.5

## COC1=C(Br)C(=O)C2=C(C1=O)[C@@H](COC(N)=O)[C@@]1(OC)[C@H]3N[C@H]3CN21
Mus musculus [1]
  ED50: 8.4 mg/kg
Mus musculus [2]
  T/C: 0.47
[3]
  OD: 14 mg/kg
HeLa
  IC50 ratio: 1.9

## CO[C@@]12[C@H](COC(N)=O)C3=C(C(=O)C(Br)=C(N)C3=O)N1C[C@H]1[C@@H]2N1C (stereo not given in full)
Mus musculus [2]
  T/C: 0.63
[3]
  OD: 4 mg/kg
HeLa
  IC50 ratio: 1.9

## CO[C@@]12[C@H](COC(N)=O)C3=C(C(=O)C=C(N)C3=O)N1C[C@H]1[C@@H]2N1C (stereo not given in full)
Mus musculus [1]
  ED50: 8.4 mg/kg
Mus musculus [2]
  T/C: 0.08
[3]
  OD: 20 mg/kg
HeLa
  IC50 ratio: 16

## COC1=C(Br)C(=O)C2=C(C1=O)[C@H](COC(N)=O)[C@@]1(O)[C@@H]3[C@H](CN21)N3C (stereo not given in full)
Mus musculus [1]
  ED50: 22 mg/kg
Mus musculus [2]
  T/C: 0.44
[3]
  OD: 30 mg/kg
HeLa
  IC50 ratio: >3.7

## COC1=C(C)C(=O)C2=C(C1=O)[C@@H](COC(N)=O)[C@@]1(OC)[C@@H]3[C@H](CN21)N3C (stereo not given in full) [N-METHYL-MITOMYCIN A]
Mus musculus [1]
  ED50: 6.5 mg/kg
Mus musculus [2]
  T/C: 0.32
[3]
  OD: 8 mg/kg
HeLa
  IC50 ratio: <0.031

## COC1=C(C)C(=O)C2=C(C1=O)[C@@H](COC(N)=O)[C@@]1(OC)[C@H]3N[C@H]3CN21 [MITOMYCIN A]
Mus musculus [1]
  ED50: 1.3 mg/kg
Mus musculus [2]
  T/C: 0.2
[3]
  OD: 1.8 mg/kg
HeLa
  IC50 ratio: 0.0035

Reference: ChEMBL document CHEMBL1128498, “Synthesis and antitumor activity of various 6-demethylmitomycins and 6-demethyl-6-halomitomycins” (1995)
